# From ChEMBL document CHEMBL1142506, “(3S)-N-(L-Aminoacyl)-1,2,3,4-tetrahydroisoquinolines, a class of novel antithrombotic agents: synthesis, bioassay, 3D QSAR, and ADME analysis” (Bioorg Med Chem, 2008)
# Square brackets hold non-standard residues; d marks the D form. Peptide text beside a SMILES is read from it. Tic = O=C(O)[C@@H]1Cc2ccccc2CN1
# Assays:
# [1] = tested on: Platelet; assay: Inhibition of thrombin-induced platelet aggregation in pig blood; format: functional, cell-based; conditions: Sus scrofa
# Procedure, shortened: (§1)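 Pig blood was spun at 1000g for 10 min to give PRP and at 1500g for 10 min to give PPP. PRP was adjusted to 2 × 10^8 platelets/ml with autologous PPP. The sample was preincubated with test agent or NS. Agonist final concentrations, each in NS: ADP 10 µM, AA 350 µM, PAF 0.1 µM, thrombin 0.1 U/ml. Optical aggregometry ran 5 min at 37 °C. Peak height gave maximal aggregation; % inhibition versus NS gave IC50.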
# [2] = tested on: Platelet; assay: Inhibition of adenosine diphosphate-induced platelet aggregation in pig blood; format: functional, cell-based; conditions: Sus scrofa; procedure, shortened: as §1
# [3] = tested on: Rattus norvegicus; assay: Antithrombotic activity in Wistar rat assessed as wet thrombus weight at 5 umol/kg; format: functional
# Procedure, shortened: (§2)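 Male Wistar rats (250–300 g) got the test agent orally, dissolved in NS and kept on ice; NS served as vehicle. After 45 min, rats were anesthetized with pentobarbital sodium (80.0 mg/kg ip). An extracorporeal carotid artery–jugular vein polyethylene cannula holding a weighed 6 cm thread was placed, and the wet thrombus weight on the thread was recorded.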
# [4] = tested on: Platelet; assay: Inhibition of arachidonic acid-induced platelet aggregation in pig blood; format: functional, cell-based; conditions: Sus scrofa; procedure, shortened: as §1
# [5] = tested on: Platelet; assay: Inhibition of platelet-activating factor-induced platelet aggregation in pig blood; format: functional, cell-based; conditions: Sus scrofa; procedure, shortened: as §1
# [6] = tested on: Rattus norvegicus; assay: Antithrombotic activity in Wistar rat assessed as wet thrombus weight at 15 umol/kg; format: functional; procedure, shortened: as §2
# [7] = tested on: Rattus norvegicus; assay: Antithrombotic activity in Wistar rat assessed as wet thrombus weight at 110 x 5 umol/kg; format: functional; procedure, shortened: as §2
# [8] = tested on: Rattus norvegicus; assay: Antithrombotic activity in Wistar rat assessed as wet thrombus weight at 22 x 5 umol/kg; format: functional; procedure, shortened: as §2
# [9] = tested on: Rattus norvegicus; assay: Antithrombotic activity in Wistar rat assessed as wet thrombus weight at 5 nmol/kg; format: functional
# Procedure, shortened: (§3)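 Dose series (5 µmol/kg, 500 nmol/kg, 50 nmol/kg, 5 nmol/kg) given by intravenous injection to male Wistar rats (250–300 g) in an arteriovenous cannula model containing a weighed 6 cm thread. Anesthesia was pentobarbital sodium (80.0 mg/kg ip) with NS vehicle. Wet thrombus weight is given as mean ± SD, n = 12.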
# [10] = tested on: Rattus norvegicus; assay: Antithrombotic activity in Wistar rat assessed as wet thrombus weight at 500 nmol/kg; format: functional; procedure, shortened: as §3
# [11] = tested on: Rattus norvegicus; assay: Antithrombotic activity in Wistar rat assessed as wet thrombus weight at 50 nmol/kg; format: functional; procedure, shortened: as §3
IC50 [1] [nM],IC50 [2] [nM],IC50 [4] [nM],IC50 [5] [nM],SMILES,Activity [3] [mg],Activity [6] [mg],Activity [7] [mg],Activity [8] [mg],Activity [9] [mg],Activity [10] [mg],Activity [11] [mg]
829,323,344,472,NCCCC[C@H](N)C(=O)N1Cc2ccccc2C[C@H]1C(=O)O (H-Lys-[Tic]-OH),21.31,–,–,–,–,–,–
882,552,452,960,O=C(O)[C@@H]1Cc2ccccc2CN1,26.88,21.52,–,–,–,–,–
851,370,573,527,N[C@@H](Cc1ccccc1)C(=O)N1Cc2ccccc2C[C@H]1C(=O)O (H-Phe-[Tic]-OH),22.23,–,–,–,–,–,–
674,315,465,831,CC[C@H](C)[C@H](N)C(=O)N1Cc2ccccc2C[C@H]1C(=O)O (H-Ile-[Tic]-OH),21.14,–,–,–,–,–,–
730,336,238,892,CC(C)C[C@H](N)C(=O)N1Cc2ccccc2C[C@H]1C(=O)O (H-Leu-[Tic]-OH),19.12,–,–,–,–,–,–
3290,3320,3430,3180,O=C(O)[C@@H]1Cc2c([nH]c3ccccc23)CN1 [CYCLOMETHYLTRYPTOPHAN],–,–,–,–,–,–,–
607,265,430,409,CSCC[C@H](N)C(=O)N1Cc2ccccc2C[C@H]1C(=O)O (H-Met-[Tic]-OH),19.56,–,–,–,–,–,–
879,240,535,404,C[C@@H](O)[C@H](N)C(=O)N1Cc2ccccc2C[C@H]1C(=O)O (H-Thr-[Tic]-OH),20.73,–,–,–,–,–,–
–,–,–,–,CC(=O)Oc1ccccc1C(=O)O [ASPIRIN],–,–,13.22,27.6,–,–,–
741,651,440,945,C[C@H](N)C(=O)N1Cc2ccccc2C[C@H]1C(=O)O (H-Ala-[Tic]-OH),20.3,–,–,–,–,–,–
590,373,382,507,O=C(O)[C@@H]1Cc2ccccc2CN1C(=O)[C@@H]1CCCN1 (H-Pro-[Tic]-OH),21.09,–,–,–,–,–,–
902,345,369,383,N[C@@H](CC(=O)O)C(=O)N1Cc2ccccc2C[C@H]1C(=O)O (H-Asp-[Tic]-OH),20.3,–,–,–,–,–,–
555,302,351,392,NC(=O)CC[C@H](N)C(=O)N1Cc2ccccc2C[C@H]1C(=O)O (H-Gln-[Tic]-OH),21.3,–,–,–,–,–,–
761,365,423,875,NCC(=O)N1Cc2ccccc2C[C@H]1C(=O)O (H-Gly-[Tic]-OH),21.17,–,–,–,–,–,–
589,494,298,544,N[C@@H](CCC(=O)O)C(=O)N1Cc2ccccc2C[C@H]1C(=O)O (H-Glu-[Tic]-OH),20.87,–,–,–,–,–,–
565,210,217,517,N=C(N)NCCC[C@H](N)C(=O)N1Cc2ccccc2C[C@H]1C(=O)O (H-Arg-[Tic]-OH),20.06,–,–,–,–,–,–
495,534,407,360,NC(=O)C[C@H](N)C(=O)N1Cc2ccccc2C[C@H]1C(=O)O (H-Asn-[Tic]-OH),22.66,–,–,–,–,–,–
684,324,521,670,N[C@@H](Cc1c[nH]cn1)C(=O)N1Cc2ccccc2C[C@H]1C(=O)O (H-His-[Tic]-OH),21.78,–,–,–,–,–,–
653,389,666,632,CC(C)[C@H](N)C(=O)N1Cc2ccccc2C[C@H]1C(=O)O (H-Val-[Tic]-OH),20.12,–,–,–,–,–,–
498,103,215,267,N[C@@H](CO)C(=O)N1Cc2ccccc2C[C@H]1C(=O)O (H-Ser-[Tic]-OH),18,–,–,–,28.58,18.31,22.54
720,194,572,422,N[C@@H](Cc1c[nH]c2ccccc12)C(=O)N1Cc2ccccc2C[C@H]1C(=O)O (H-Trp-[Tic]-OH),19.47,–,–,–,–,–,–

SMILES,IC50 [1] [nM],IC50 [2] [nM],IC50 [4] [nM],IC50 [5] [nM],Activity [3] [mg],Activity [6] [mg],Activity [7] [mg],Activity [8] [mg],Activity [9] [mg],Activity [10] [mg],Activity [11] [mg]
N[C@@H](Cc1ccc(O)cc1)C(=O)N1Cc2ccccc2C[C@H]1C(=O)O (H-Tyr-[Tic]-OH),738,327,526,668,20.92,–,–,–,–,–,–
